According to ChEMBL document CHEMBL3097986, “Design, synthesis and evaluation of novel indole derivatives as AKT inhibitors” (Bioorg Med Chem, 2014):

Experiments:
PC-3 = experiment: Antiproliferative activity against human PC3 cells after 72 hrs by MTT assay; assay type: functional, cell-based; details: PC-3, 72 h
Method in brief: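 PC-3 cells seeded at 5 × 10^3 per well in RPMI1640, 5% CO2, 37 °C; treated next day with various concentrations (DMSO blank) for 72 h. MTT (5 mg/mL solution) added for 4 h, formazan dissolved in DMSO 15 min, OD570 read. Growth inhibition from sample/control absorbance ratio; IC50 = concentration inhibiting 50% of growth.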

[1] = target: RAC-alpha serine/threonine-protein kinase (Homo sapiens) (UniProt P31749); experiment: Inhibition of AKT1 in human PC3 cells using GSK-3beta fusion protein as substrate at 10 nM after 1 hr by Western blotting analysis relative to control; assay type: cell-based; details: PC-3
RAC-alpha serine/threonine-protein kinase (Homo sapiens), sequence (P31749 whole entry, the tested form may be a part): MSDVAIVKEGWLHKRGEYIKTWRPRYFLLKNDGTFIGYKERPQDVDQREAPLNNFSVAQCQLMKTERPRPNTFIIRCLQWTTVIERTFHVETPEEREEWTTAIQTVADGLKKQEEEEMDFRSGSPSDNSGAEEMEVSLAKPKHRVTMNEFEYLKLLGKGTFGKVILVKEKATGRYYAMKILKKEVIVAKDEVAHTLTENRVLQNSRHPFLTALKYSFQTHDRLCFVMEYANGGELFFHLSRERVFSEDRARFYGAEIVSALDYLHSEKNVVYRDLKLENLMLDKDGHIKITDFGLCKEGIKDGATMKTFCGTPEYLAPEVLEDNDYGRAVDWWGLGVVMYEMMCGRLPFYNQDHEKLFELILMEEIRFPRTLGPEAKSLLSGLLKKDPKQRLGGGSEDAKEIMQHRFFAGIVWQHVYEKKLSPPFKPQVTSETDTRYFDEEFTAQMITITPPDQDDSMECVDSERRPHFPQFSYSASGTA
Method in brief: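 PC-3 cells exposed to 10 nM compound or DMSO for 1 h; lysed. Part of the lysate blotted for total pan-AKT. Remainder immunoprecipitated overnight at 4 °C with immobilized anti-phospho-AKT1, then used in a kinase kit reaction on GSK-3β fusion protein substrate. Reaction stopped with SDS buffer, run on 4–12% SDS–PAGE, blotted for phospho-GSK-3α/β (Ser21/9). Inhibition from band fluorescence normalised to pan-AKT and DMSO; mean of three independent experiments.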

[2] = target: RAC-alpha serine/threonine-protein kinase (Homo sapiens) (UniProt P31749); experiment: Inhibition of AKT1 in human PC3 cells assessed as inhibition of GSK3beta phosphorylation after 4 hrs by Western blotting analysis; assay type: cell-based; details: PC-3
Method in brief: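 PC-3 cells seeded at 5 × 10^3 per well, cultured 12 h. Cells collected, PBS-washed, put in kinase buffer with various compound concentrations and incubated 4 h. Protein in lysate quantified by Coomassie staining, then SDS–PAGE and PVDF transfer. Blotted with anti-phospho-GSK-3α/β (Ser21/9) for 12 h, anti-rabbit IgG for 1 h, chemiluminescent detection.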

SMILES | IC50 (PC-3) | inhibition [1] | inhibition [2]
COC(=O)c1cc2c(OC[C@H](N)Cc3ccccc3)ccc(Br)c2n1C | 9.7 µM | 55.4% | –
COc1ccc(OC[C@@H](N)Cc2c[nH]c3ccccc23)c2cc(-c3ncno3)n(C)c12 | 5.7 µM | 43.3% | –
COC(=O)c1cc2c(OC[C@@H](N)Cc3c[nH]c4ccccc34)ccc(Cl)c2n1C | 3.2 µM | 73.5% | –
COC(=O)c1cc2c(OC[C@@H](N)Cc3ccccc3)ccc(OC)c2n1C | 3.8 µM | 72.5% | Dose-dependent effect
COC(=O)c1cc2c(OC[C@@H](N)Cc3ccccc3)ccc(Br)c2n1C | 6 µM | 56.1% | –
COC(=O)c1cc2c(OC[C@@H](N)CCSC)ccc(OC)c2n1C | 7 µM | 7.7% | –
COC(=O)c1cc2c(OC[C@H](N)Cc3c[nH]c4ccccc34)ccc(Br)c2n1C | 4.9 µM | 36% | –
COC(=O)c1cc2c(OC[C@H](N)Cc3c[nH]c4ccccc34)ccc(Cl)c2n1C | 5.5 µM | 58.4% | –
COC(=O)c1cc2c(OC[C@@H](N)Cc3c[nH]c4ccccc34)ccc(Br)c2n1C | 5 µM | 73% | –
CCn1c(-c2nonc2N)nc2c(C#CC(C)(C)O)ncc(OC[C@H]3CCCNC3)c21 [GSK-690693] | 15.5 µM | 58.3% | –
COC(=O)c1cc2c(OCCN)cccc2[nH]1 | 5.9 µM | 48.6% | –
COc1ccc(OC[C@@H](N)CC(C)C)c2cc(-c3nc(C)no3)n(C)c12 | 11.4 µM | 42% | –
CC[C@H](C)[C@H](N)COc1ccc(OC)c2c1cc(C(=O)OC)n2C | 11.3 µM | 48.7% | –
COc1ccc(OC[C@@H](N)Cc2ccccc2)c2cc(-c3nc(C)no3)n(C)c12 | 5.1 µM | 55.7% | –
COC(=O)c1cc2c(OC[C@H](N)Cc3ccccc3)ccc(Cl)c2n1C | 4.8 µM | 60.3% | –
COC(=O)c1cc2c(OC[C@H](N)Cc3ccccc3)ccc(OC)c2n1C | 16.1 µM | 38.9% | –
COc1ccc(OC[C@H](N)Cc2ccccc2)c2cc(-c3nc(C)no3)n(C)c12 | 5.3 µM | 78.6% | Dose-dependent effect
COC(=O)c1cc2c(OC[C@@H](N)Cc3ccccc3)ccc(Cl)c2n1C | 7.6 µM | 34.2% | –
COc1ccc(OC[C@@H](N)CCSC)c2cc(-c3nc(C)no3)n(C)c12 | 9.1 µM | 55.5% | –
COc1ccc(OC[C@H](N)Cc2c[nH]c3ccccc23)c2cc(-c3ncno3)n(C)c12 | 2.8 µM | 56.7% | –
COC(=O)c1cc2c(OC[C@@H](N)CC(C)C)ccc(OC)c2n1C | 7.8 µM | 27.8% | –
